Experimental data taken from ChEMBL document CHEMBL3763088, “Design, synthesis, and biological evaluation of water-soluble amino acid prodrug conjugates derived from combretastatin, dihydronaphthalene, and benzosuberene-based parent vascular disrupting agents” (Bioorg Med Chem, 2016).

How the values were obtained:
Leucine aminopeptidase [1] = target: T1, Leucine aminopeptidase (Sus scrofa, UniProt Q29571); assay: Drug level assessed as porcine leucine aminopeptidase-mediated compound formation treated with (Z)-N,N''-(3-Methoxy-6-(3,4,5-trimethoxystyryl)-1,2-phenylene)bis(2-aminoacetamide) after 25 hrs using 0.12 units of enzyme by HPLC analysis; format: ADME; conditions: pig
T1 sequence (Q29571 whole entry): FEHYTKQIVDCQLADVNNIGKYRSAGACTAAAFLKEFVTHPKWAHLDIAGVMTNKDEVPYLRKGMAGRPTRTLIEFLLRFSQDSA
Method in brief: (§1)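 Porcine kidney microsomal LAP; units defined with 24 mM L-leucine p-nitroanilide in 50 mM sodium phosphate pH 7.2 at 37 °C. Enzyme preincubated in the same buffer at 37 °C, then substrate added. Aliquots were quenched with acetonitrile on ice, centrifuged and run on C18 HPLC (acetonitrile/water, 0.05% TFA, 1.0 mL/min, 22 °C, diode-array UV). Cleavage % from the parent/prodrug peak-area ratio; amounts from calibration curves.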

[2] = Cytotoxicity against human DU145 cells assessed as growth inhibition after 48 hrs by SRB assay; format: functional, DU-145
Method in brief: (§2)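 Cells kept at 37 °C, 5% CO2, up to passage 15. Plated at 7500 cells/well in DMEM with 5% FBS and 1% gentamycin, grown 24 h, then given 10-fold serial dilutions for 48 h. Fixed with 10% TCA (final), SRB-stained, read at 540 nm, normalized at 630 nm. GI50 is the concentration halving net protein staining versus controls, taken from optical density data.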

Leucine aminopeptidase [3] = target: T1, Leucine aminopeptidase; assay: Drug level assessed as porcine leucine aminopeptidase-mediated compound formation treated with (Z)-N,N''-(3-Methoxy-6-(3,4,5-trimethoxystyryl)-1,2-phenylene)bis(2-aminoacetamide) after 25 hrs using 1.5 units of enzyme by HPLC analysis; format: ADME; conditions: pig; method in brief: as §1
[4] = Cytotoxicity against human SKOV3 cells assessed as growth inhibition after 48 hrs by SRB assay; format: functional, SK-OV-3; conditions: Homo sapiens, SK-OV-3, 48 h; method in brief: as §2
Leucine aminopeptidase [5] = target: T1, Leucine aminopeptidase; assay: Drug level assessed as porcine leucine aminopeptidase-mediated compound formation treated with (Z)-N,N''-(3-Methoxy-6-(3,4,5-trimethoxystyryl)-1,2-phenylene)bis(2-aminoacetamide) after 25 hrs using 3.7 units of enzyme by HPLC analysis; format: ADME; conditions: pig; method in brief: as §1
Tubulin = Tubulin (Bos taurus, UniProt Q6B856+Q862L2+Q862F3); assay: Inhibition of bovine brain tubulin polymerization preincubated for 15 mins by spectrophotometric analysis
Method in brief: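 Purified bovine brain tubulin, 1.0 mg/mL (10 μM), in 0.8 M monosodium glutamate pH 6.6 with 4% DMSO and varied compound. Temperature jumped from 0 to 30 °C; turbidity at 350 nm followed for 20 min.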

NCI-H460 = assay: Cytotoxicity against human NCI-H460 cells assessed as growth inhibition after 48 hrs by SRB assay; format: functional; method in brief: as §2

COc1ccc(/C=C\c2cc(OC)c(OC)c(OC)c2)c(N)c1N
Drug metabolism (Leucine aminopeptidase [1]): metabolite_detected | GI50 [2]: 39.1 nM | Drug metabolism (Leucine aminopeptidase [3]): metabolite_detected | GI50 [4]: 23.5 nM | Drug metabolism (Leucine aminopeptidase [5]): metabolite_detected | IC50 (Tubulin): 1500 nM | GI50 (NCI-H460): 35.9 nM
